≈ marks a conversion by molar mass, not a printed value.
What was measured:
Adenosine receptor A1 [1] = target: T1, Adenosine receptor A1 (Homo sapiens, UniProt P30542); experiment: Displacement of [125I]ABA from human adenosine A1 receptor expressed in CHOK1 cells; type: cell-based, CHO-K1
T1 sequence (P30542 whole entry): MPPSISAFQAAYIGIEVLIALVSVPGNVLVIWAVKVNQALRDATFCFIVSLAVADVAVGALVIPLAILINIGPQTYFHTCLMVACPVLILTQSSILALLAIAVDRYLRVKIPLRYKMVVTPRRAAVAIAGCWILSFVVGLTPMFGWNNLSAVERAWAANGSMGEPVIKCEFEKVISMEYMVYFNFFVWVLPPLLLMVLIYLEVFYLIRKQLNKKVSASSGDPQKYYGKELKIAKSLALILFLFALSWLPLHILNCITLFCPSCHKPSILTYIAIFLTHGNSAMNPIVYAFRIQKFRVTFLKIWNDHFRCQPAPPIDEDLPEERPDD
In short: (§1)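 Membranes from stably transfected CHO-K1 (hA1) or HEK (hA2A, hA2B, hA3) cells, 2 h at room temperature in 50 mM HEPES pH 7.4, 1 mM EDTA, 5 mM MgCl2, 1 U/mL adenosine deaminase. 5% DMSO final except hA3. Full curves 10^-11–10^-5 M, seven concentrations, four determinations each. Filtration, γ-counting, Ki derived.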

Adenosine receptor A2a [2] = target: Adenosine receptor A2a (Homo sapiens, UniProt P29274); experiment: Displacement of [125I]ZM-241385 from human adenosine A2A receptor expressed in HEK cells; type: cell-based, HEK293; in short: as §1
Sequence of Adenosine receptor A2a (Homo sapiens, UniProt P29274) (P29274 whole entry): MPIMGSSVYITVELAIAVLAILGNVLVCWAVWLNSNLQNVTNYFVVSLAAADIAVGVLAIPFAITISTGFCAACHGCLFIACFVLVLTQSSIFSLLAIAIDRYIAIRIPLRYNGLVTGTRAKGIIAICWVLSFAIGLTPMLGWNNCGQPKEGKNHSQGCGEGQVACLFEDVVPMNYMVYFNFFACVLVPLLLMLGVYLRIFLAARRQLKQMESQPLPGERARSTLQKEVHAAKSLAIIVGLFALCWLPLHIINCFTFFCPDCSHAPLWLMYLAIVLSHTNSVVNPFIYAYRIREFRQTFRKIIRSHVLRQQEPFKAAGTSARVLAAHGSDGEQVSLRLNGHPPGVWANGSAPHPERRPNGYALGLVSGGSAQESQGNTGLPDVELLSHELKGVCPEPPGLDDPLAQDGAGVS

Adenosine receptor A2b = target: T2, Adenosine receptor A2b (Homo sapiens, UniProt P29275); experiment: Displacement of [125I]3-(4-aminobenzyl)-8-phenyloxyacetate-1-propyl-xanthine from human adenosine A2B receptor expressed in HEK cells; type: cell-based, HEK293; in short: as §1
T2 sequence (P29275 whole entry): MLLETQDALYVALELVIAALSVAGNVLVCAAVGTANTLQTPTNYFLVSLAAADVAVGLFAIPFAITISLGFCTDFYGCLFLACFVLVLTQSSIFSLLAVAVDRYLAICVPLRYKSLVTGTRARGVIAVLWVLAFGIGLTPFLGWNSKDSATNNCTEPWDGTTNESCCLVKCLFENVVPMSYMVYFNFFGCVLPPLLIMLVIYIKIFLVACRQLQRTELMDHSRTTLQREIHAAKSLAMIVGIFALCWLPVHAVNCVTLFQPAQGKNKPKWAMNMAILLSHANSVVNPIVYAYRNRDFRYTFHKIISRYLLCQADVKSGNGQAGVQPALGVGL

Adenosine receptor A3 = target: T3, Adenosine receptor A3 (Homo sapiens, UniProt P0DMS8); experiment: Displacement of [125I]ABA from human adenosine A3 receptor expressed in HEK cells; type: cell-based, HEK293
T3 sequence (P0DMS8 whole entry): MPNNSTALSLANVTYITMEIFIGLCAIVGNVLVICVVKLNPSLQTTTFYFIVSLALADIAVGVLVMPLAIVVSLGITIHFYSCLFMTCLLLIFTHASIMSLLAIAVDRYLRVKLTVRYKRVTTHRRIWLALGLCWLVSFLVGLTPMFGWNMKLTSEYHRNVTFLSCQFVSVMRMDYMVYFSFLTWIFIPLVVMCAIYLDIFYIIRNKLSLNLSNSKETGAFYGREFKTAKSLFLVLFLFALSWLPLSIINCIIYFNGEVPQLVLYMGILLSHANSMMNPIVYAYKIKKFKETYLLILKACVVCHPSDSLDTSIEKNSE
In short: as §1, with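 “hA3. Radioligands: 0.3 nM (hA1) or 0.6 nM (hA3) 125I-ABA, 0.7 nM 125I-ZM241385, 0.5 nM A2B ligand.” for “hA3.”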

[3] = target: Adenosine receptors; A1 & A2a (Homo sapiens) (UniProt P30542+P29274); experiment: Selectivity for human adenosine A1 receptor over human adenosine A2A receptor; type: protein assay
[4] = target: T4, Adenosine receptor A3 (Homo sapiens) (UniProt P0DMS8); experiment: Displacement of [125I]ABA from human adenosine A3 receptor expressed in HEK cells relative to control; type: cell-based; parameters: concentration or dose not given beside the values; conditions: HEK293
T4 sequence (whole entry): T3 sequence (P0DMS8 whole entry)
In short: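 Single-point screen at 1 µM antagonist, run in duplicate, on transfected-cell membranes: CHO-K1 (hA1), HEK (hA2A, hA2B, hA3). 2 h at room temperature in 50 mM HEPES pH 7.4, 1 mM EDTA, 5 mM MgCl2, 1 U/mL adenosine deaminase; 5% DMSO except hA3. Nonspecific binding with 50 µM XAC, or 10 µM BW-1433 for hA3. Result is % radioligand bound relative to control.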

Adenosine receptor A1 [5] = target: T5, Adenosine receptor A1 (Rattus norvegicus, UniProt P25099); experiment: Displacement of [3H]CPX from rat brain cortex adenosine A1 receptor
T5 sequence (P25099 whole entry): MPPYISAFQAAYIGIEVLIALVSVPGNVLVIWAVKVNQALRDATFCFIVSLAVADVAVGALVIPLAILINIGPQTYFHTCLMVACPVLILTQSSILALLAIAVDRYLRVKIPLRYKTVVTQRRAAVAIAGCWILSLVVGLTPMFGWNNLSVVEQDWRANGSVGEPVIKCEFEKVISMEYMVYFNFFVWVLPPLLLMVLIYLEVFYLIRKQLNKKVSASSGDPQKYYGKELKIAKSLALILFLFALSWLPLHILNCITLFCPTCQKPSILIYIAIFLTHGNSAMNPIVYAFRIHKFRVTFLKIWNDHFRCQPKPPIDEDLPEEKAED
In short: (§2)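 Crude membranes (10-20 µg protein) from rat brain cortex (A1, 2 nM 3H-CPX) or striatum (A2A, 0.5-1.2 nM 3H-ZM241385) incubated 90 min at room temperature in 50 mM Tris-HCl pH 7.4 with 2 U/mL adenosine deaminase. Stopped with ice-cold buffer, then vacuum filtration and scintillation counting. Ki from concentration-response displacement.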

[6] = target: Adenosine receptor A2a (Rattus norvegicus) (UniProt P30543); experiment: Displacement of [3H]ZM241385 from rat brain striatum adenosine A2A receptor relative to control
Sequence of Adenosine receptor A2a (Rattus norvegicus) (P30543 whole entry): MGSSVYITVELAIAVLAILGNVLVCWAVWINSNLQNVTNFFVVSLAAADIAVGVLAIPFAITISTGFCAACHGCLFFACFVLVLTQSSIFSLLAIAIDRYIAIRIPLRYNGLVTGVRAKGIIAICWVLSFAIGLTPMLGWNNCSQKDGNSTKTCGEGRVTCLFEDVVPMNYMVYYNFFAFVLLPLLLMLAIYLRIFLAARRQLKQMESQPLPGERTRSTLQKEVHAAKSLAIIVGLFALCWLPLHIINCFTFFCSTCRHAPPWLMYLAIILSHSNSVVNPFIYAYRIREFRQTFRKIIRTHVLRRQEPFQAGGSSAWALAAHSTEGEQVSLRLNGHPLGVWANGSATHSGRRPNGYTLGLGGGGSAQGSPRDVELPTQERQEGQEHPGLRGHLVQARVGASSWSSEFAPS

[7] = Oral bioavailability in Sprague-Dawley rat at 1 mg/kg, po; type: ADME, organism-based; conditions: in vivo
In short: (§3)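 Pharmacokinetics after one oral dose in male Sprague-Dawley rats (1 mg/kg, or 2 mg dose), beagle dogs and cynomolgus monkeys (1 mg/kg). Bioavailability, half-life, clearance and volume of distribution reported as mean ± variation.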

[8] = Half life in Sprague-Dawley rat at 1 mg/kg, po; type: ADME, organism-based; parameters: dose 1 mg/kg, route oral; conditions: in vivo; in short: as §3
[9] = Clearance in Sprague-Dawley rat at 1 mg/kg, po; type: ADME, organism-based; parameters: dose 1 mg/kg, route oral; conditions: in vivo; in short: as §3
[10] = Aqueous solubility of the compound; type: physicochemical; conditions: water
In short: (§4)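 Solubility of each compound measured in sterile water for injection, 0.9% saline, 5% dextrose in water, ethanol and octanol; values in mg/mL from duplicate determinations per solvent, individual values varying <5%.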

Adenosine receptor A2a [11] = target: Adenosine receptor A2a (Rattus norvegicus, UniProt P30543); experiment: Displacement of [3H]ZM-241385 from rat brain striatum adenosine A2A receptor; in short: as §2
Sequence of Adenosine receptor A2a (Rattus norvegicus, UniProt P30543) (P30543 whole entry): as above

[12] = Solubility in 0.9% saline; type: physicochemical; in short: as §4
[13] = Solubility in 5% dextrose in water; type: physicochemical; in short: as §4
[14] = Solubility in ethanol; type: physicochemical; in short: as §4
[15] = Solubility in octanol; type: physicochemical; in short: as §4

Row | SMILES | Ki (Adenosine receptor A1 [1]) [nM] | Ki (Adenosine receptor A2a [2]) [nM] | Ki (Adenosine receptor A2b) [nM] | Ki (Adenosine receptor A3) [nM] | Ratio Ki [3] | Activity [4] [%] | Ki (Adenosine receptor A1 [5]) [nM] | Activity [6] [%] | bioavailability [7] [%] | half-life [8] [h] | CL/F [9] [mL/min/kg] | solubility [10] [µg/mL] | Ki (Adenosine receptor A2a [11]) [nM] | solubility [12] [µg/mL] | solubility [13] [µg/mL] | solubility [14] [µg/mL] | solubility [15] [µg/mL]
1 | CCCn1c(=O)c2nc([C@]34CC[C@](C(=O)NCCC(=O)OC)(CC3)CC4)[nH]c2n(CCC)c1=O | 22 | 1400 | 505 | > 10000 | 63 | – | – | – | – | – | – | – | – | – | – | – | –
2 | CCCn1c(=O)c2nc([C@]34CC[C@](/C=C/C(=O)O)(CC3)CC4)[nH]c2n(CCC)c1=O | 9.6 | 3330 | 100 | – | 333 | 100 | – | – | – | – | – | – | – | – | – | – | –
3 | CCCn1c(=O)c2nc([C@]34CC[C@](CCCC(=O)O)(CC3)CC4)[nH]c2n(CCC)c1=O | 29 | – | 127 | – | – | 26 | 4 | 50 | 48 | 2.04 | 7.1 | 500 (≈ 1160 µM) | – | – | – | – | –
4 | CCCn1c(=O)c2[nH]c([C@H]3CC4C[C@@H]3[C@H]3O[C@@H]43)nc2n(CCC)c1=O | 12 | – | – | 4810 | – | – | 0.7 | – | – | – | – | 460 (≈ 1340 µM) | 1250 | 430 (≈ 1250 µM) | 250 (≈ 726 µM) | 85300 (≈ 248000 µM) | 4600 (≈ 13400 µM)
